Data set [1] has as its system Mycobacterium tuberculosis. In words: Antimycobacterial activity against drug-sensitive Mycobacterium tuberculosis CIBIN 650 isolates. The format is functional. The gist of the method:
(§1)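 Modified microplate Alamar Blue assay (MABA). Inoculum came from a log-phase culture matched to McFarland 1, diluted 1:50 in Middlebrook 7H9 to 6 × 10^6 CFU/mL, and prepared just before inoculation.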

Data set [2] concerns Mycobacterium tuberculosis. In words: Antimycobacterial activity against Mycobacterium tuberculosis H37Rv. The format is functional. The gist of the method:
as §1

Data set [3] deals with Mycobacterium tuberculosis. In words: Antimycobacterial activity against drug-sensitive Mycobacterium tuberculosis CIBIN 687 isolates. Format: functional. The gist of the method:
as §1

A further data set relates to Vero. In words: Cytotoxicity against Vero cells. The settings on record: Chlorocebus sabaeus. Format: cell-based. The gist of the method:
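Vero cells in DMEM with 10% FBS (1.5 × 10^5 cells/mL) grown 24 h at 36.5 °C, 5% CO2; medium renewed, compounds (DMSO stocks) added in triplicate at 100–0.390 µg/mL by two-fold serial dilution, 24 h. Cells trypsinized, trypan blue stained, 100 counted for % dead, corrected against untreated controls (2.5% DMSO); IC50 by probit; three independent experiments, mean ± SE.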

Data set [4] in a line: Toxicity against adherent human PBMC. Format: cell-based. The gist of the method:
(§2)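 PBMC from one healthy volunteer, isolated at room temperature, in RPMI 1640 + 10% FBS at 1 × 10^6 cells/mL; compounds tested in quintuplicate, 24 h. Non-adherent cells taken with supernatant, adherent cells recovered with trypsin–EDTA, each fraction pelleted (600g, 5 min) and read separately; IC50 per fraction.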

Data set [5] in a line: Toxicity against non-adherent human PBMC. Format: cell-based. The gist of the method:
as §2

Another data set relates to PBMC. In words: Survival of adherent human PBMC at 100 ug/mL. The format is functional. The settings on record: read-out: Survival. The gist of the method:
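PBMC came from one healthy volunteer, isolated at room temperature, and were plated at 1 × 10^6 cells/mL in RPMI 1640 + 10% FBS. Compound was added in quintuplicate and incubated 24 h. Both fractions were pelleted at 600g for 5 min.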

pIC50: −log10 of the molar value. ≈ marks a conversion by molar mass, not a printed value.

What is called MIC is the smallest concentration in the dilution series that meets the test's criterion for growth inhibition. Turning to `Cc1nnc(-c2ccncc2)o1`, the MIC is 49.7 µM (≈ 8.01 µg/mL) in data set [1], 49.7 µM (≈ 8.01 µg/mL) in data set [2] and 6.21 µM (≈ 1 µg/mL) in data set [3].
A word on the pIC50: it is −log10 of the IC50, conventionally taken in molar units. Read a high pIC50 as a low IC50. On to `ClCc1nnc(-c2ccncc2)o1`, for which, in the data set on Vero, the negative logarithm of the IC50 (pIC50) is 4.19. Also, the MIC in data set [1], in data set [2] and in data set [3] was 41 µM (≈ 8.03 µg/mL) in each case.
The IC50 is the concentration at which inhibition is half-maximal. The molecule `CCCCCCCCCCCCCCCc1nnc(-c2ccncc2)o1` showed a pIC50 with Vero of 4.02. For the same molecule, the MIC was 0.09 µM (≈ 0.0322 µg/mL) in data set [1], 0.35 µM (≈ 0.125 µg/mL) in data set [2] and 0.7 µM (≈ 0.25 µg/mL) in data set [3]. Besides, the 50% inhibitory concentration (IC50) in data set [4] was 125 µg/mL (≈ 350 µM); in data set [5] it was 15.8 µg/mL (≈ 44.3 µM).
Consider `c1cc(-c2nnc(-c3ccncc3)o2)ccn1`, for which the pIC50 with Vero is 4.03. The minimal inhibitory concentration (MIC) in data set [1] was 8.93 µM (≈ 2 µg/mL); in data set [2], 8.93 µM (≈ 2 µg/mL); in data set [3], 4.46 µM (≈ 1 µg/mL).
On to `CCCCCCCCCCCCCCCCCc1nnc(-c2ccncc2)o1`, for which, in the data set with Vero, the negative logarithm of the IC50 (pIC50) is 4.06. Moreover, the values for the MIC in data set [1], in data set [2] and in data set [3] were 0.16 µM (≈ 0.0617 µg/mL), 0.65 µM (≈ 0.251 µg/mL) and 0.65 µM (≈ 0.251 µg/mL), respectively. Also, the IC50 came to 312 µg/mL (≈ 810 µM) in data set [4] and 45.4 µg/mL (≈ 118 µM) in data set [5].
Consider `O=[N+]([O-])c1ccc(-c2nnc(-c3ccncc3)o2)cc1`, for which the MIC in data set [1], in data set [2] and in data set [3] was 29.9 µM (≈ 8.01 µg/mL) in each case.
As to `O=[N+]([O-])c1cc(-c2nnc(-c3ccncc3)o2)cc([N+](=O)[O-])c1`, in the data set with Vero, the pIC50 is 4.11. For the same molecule, the MIC in data set [1] amounted to 25.5 µM (≈ 8 µg/mL); in data set [2], 25.5 µM (≈ 8 µg/mL); in data set [3] it was 6.39 µM (≈ 2 µg/mL).
`CN(C)c1ccc(-c2nnc(-c3ccncc3)o2)cc1`: the pIC50 with Vero was 4.30. Further, the minimal inhibitory concentration (MIC) in data set [1] turned out to be 30 µM (≈ 8 µg/mL); in data set [2] it was 3.76 µM (≈ 1 µg/mL); in data set [3], 3.76 µM (≈ 1 µg/mL).
Turning to `FC(F)(F)c1nnc(-c2ccncc2)o1`, the MIC in data set [1], in data set [2] and in data set [3] was 37.2 µM (≈ 8.01 µg/mL) in each case.
In the case of `O=[N+]([O-])c1ccccc1-c1nnc(-c2ccncc2)o1`, in the data set on Vero, the negative-log IC50 (pIC50) is 4.49. For the same molecule, the minimal inhibitory concentration (MIC) in data set [1] was 7.46 µM (≈ 2 µg/mL); in data set [2] it was 7.46 µM (≈ 2 µg/mL); in data set [3], 3.73 µM (≈ 1 µg/mL).
Regarding `COc1cc(-c2nnc(-c3ccncc3)o2)cc(OC)c1OC`, the pIC50 in the data set with Vero was 3.60. Besides, the MIC in data set [1] came to 7.06 µM (≈ 2.21 µg/mL); in data set [2], 14.1 µM (≈ 4.42 µg/mL); in data set [3] it was 3.53 µM (≈ 1.11 µg/mL).
Taken in the same sequence, the figures for `c1ccc(-c2nnc(-c3ccncc3)o2)cc1` were 4.17, 8.97 µM (≈ 2 µg/mL), 8.97 µM (≈ 2 µg/mL) and 4.48 µM (≈ 1 µg/mL).
As for `CN[C@@H]1[C@H](O[C@H]2[C@H](O[C@H]3[C@H](O)[C@@H](O)[C@H](N=C(N)N)[C@@H](O)[C@@H]3N=C(N)N)O[C@@H](C)[C@]2(O)C=O)O[C@@H](CO)[C@H](O)[C@H]1O` (stereo in doubt) [STREPTOMYCIN], the pIC50 with Vero is less than 4.00. Besides, the minimal inhibitory concentration (MIC) came to 0.1 µM (≈ 0.0582 µg/mL) in data set [1] and 0.86 µM (≈ 0.5 µg/mL) in data set [2].
Molecule `CC[C@@H](CO)NCCN[C@@H](CC)CO` [ETHAMBUTOL] gave a pIC50 with Vero of less than 4.00. This molecule also yielded an MIC in data set [2] of 9.8 µM (≈ 2 µg/mL).
As to `NNC(=O)c1ccncc1` [ISONIAZID], the pIC50 with Vero is 4.40. The MIC in data set [1] stood at 0.91 µM (≈ 0.125 µg/mL); in data set [2], 0.44 µM (≈ 0.0603 µg/mL); in data set [3] it was 0.91 µM (≈ 0.125 µg/mL). Moreover, the half-inhibitory concentration (IC50) is greater than 100 µg/mL in data set [4] and 87.1 µg/mL (≈ 635 µM) in data set [5]. The viability at 100 µg/mL with PBMC was greater than 95%.
Molecule `CO[C@H]1/C=C/O[C@@]2(C)Oc3c(C)c(O)c4c(O)c(c(/C=N/N5CCN(C)CC5)c(O)c4c3C2=O)NC(=O)/C(C)=C\C=C\[C@H](C)[C@H](O)[C@@H](C)[C@@H](O)[C@@H](C)[C@H](OC(C)=O)[C@@H]1C` [RIFAMPIN] showed a pIC50 in the data set on Vero of less than 4.00. In data set [2], the minimal inhibitory concentration (MIC) came out at 0.07 µM (≈ 0.0576 µg/mL).

The values are drawn from ChEMBL document CHEMBL1143736, “Synthesis and antimycobacterial activity of 4-(5-substituted-1,3,4-oxadiazol-2-yl)pyridines” (Bioorg Med Chem, 2007).
